ChEMBL document CHEMBL4251703, “Linker Variation and Structure-Activity Relationship Analyses of Carboxylic Acid-based Small Molecule STAT3 Inhibitors” (ACS Med Chem Lett, 2018)
Active and inactive are the calls of the source. The rule behind the calls is not given here.

Key:
[1] = molecular target: Signal transducer and activator of transcription 3 (Mus musculus) (UniProt P42227); test: (§1) Inhibition of STAT3 DNA binding activity in mouse NIH/3T3 nuclear extract preincubated for 30 mins followed by [32P]hSIE addition measured after 30 mins by electrophoretic mobility shift assay
How it was run: (§2)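 STAT3 DNA-binding was measured by EMSA using nuclear extracts of equal total protein from v-Src-transformed fibroblasts containing activated STAT3. Extracts were preincubated for 30 min with 0–100 μM compound, then incubated with radiolabeled hSIE probe.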

[2] = molecular target: Signal transducer and activator of transcription 3 (Mus musculus, UniProt P42227); test: as §1; how it was run: as §2
[3] = Solubility of the compound in simulated intestinal fluid at pH 6.8; format: physicochemical
How it was run: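 Aqueous solubility was determined in pH 7.4 PBS and in pH 6.8 buffered simulated intestinal fluid, reported in μg/mL.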

[4] = molecular target: Signal transducer and activator of transcription 3 (Homo sapiens) (UniProt P40763); test: Inhibition of STAT3 in human MDA-MB-231 cells assessed as reduction in p-STAT3(Y705) level at 5 uM after 1 to 24 hrs by immunoblot analysis; format: cell-based
MCF7 = test: Cytotoxicity against human MCF7 cells assessed as decrease in cell viability up to 10 uM after 72 hrs by CyQuant dye based assay; format: functional
How it was run: (§3)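 Cells were grown in 96-well format and treated once with 0–10 μM compound for 72 h. Viable cells were quantified by CyQuant proliferation assay and plotted as % viability against concentration. Data are mean ± SD of three independent determinations.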

[5] = molecular target: Signal transducer and activator of transcription 3 (Homo sapiens) (UniProt P40763); test: Inhibition of STAT3 in human MDA-MB-468 cells assessed as reduction in p-STAT3(Y705) level at 5 uM after 1 to 24 hrs by immunoblot analysis; format: cell-based
MDA-MB-231 = test: Cytotoxicity against human MDA-MB-231 cells harboring active STAT3 assessed as decrease in cell viability up to 10 uM after 72 hrs by CyQuant dye based assay; format: functional; how it was run: as §3
MDA-MB-468 = test: Cytotoxicity against human MDA-MB-468 cells harboring active STAT3 assessed as decrease in cell viability up to 10 uM after 72 hrs by CyQuant dye based assay; format: functional; how it was run: as §3

Chain of Signal transducer and activator of transcription 3 (P42227 whole entry): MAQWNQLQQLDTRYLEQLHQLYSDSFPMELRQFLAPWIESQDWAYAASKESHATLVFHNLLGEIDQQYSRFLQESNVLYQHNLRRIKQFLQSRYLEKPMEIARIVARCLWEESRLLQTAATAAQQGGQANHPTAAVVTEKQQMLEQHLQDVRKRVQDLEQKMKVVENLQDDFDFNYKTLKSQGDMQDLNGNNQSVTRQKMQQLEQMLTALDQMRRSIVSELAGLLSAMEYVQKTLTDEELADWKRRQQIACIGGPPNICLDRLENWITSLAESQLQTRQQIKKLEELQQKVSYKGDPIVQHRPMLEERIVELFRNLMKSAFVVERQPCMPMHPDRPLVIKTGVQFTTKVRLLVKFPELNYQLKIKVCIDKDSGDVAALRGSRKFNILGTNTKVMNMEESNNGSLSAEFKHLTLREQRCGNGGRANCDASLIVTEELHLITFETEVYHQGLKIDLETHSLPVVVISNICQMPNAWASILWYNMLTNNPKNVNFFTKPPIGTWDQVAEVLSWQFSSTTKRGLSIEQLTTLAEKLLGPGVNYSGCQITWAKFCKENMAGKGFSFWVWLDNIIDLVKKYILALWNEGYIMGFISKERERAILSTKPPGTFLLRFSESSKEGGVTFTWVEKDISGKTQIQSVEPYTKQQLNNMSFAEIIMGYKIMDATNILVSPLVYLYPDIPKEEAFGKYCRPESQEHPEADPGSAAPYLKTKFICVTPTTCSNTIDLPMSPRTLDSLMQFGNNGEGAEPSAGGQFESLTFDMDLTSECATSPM
Chain of Signal transducer and activator of transcription 3 (Mus musculus) (P42227 whole entry): as above
Chain of Signal transducer and activator of transcription 3 (Homo sapiens) (P40763 whole entry): as the sequence (P42227 whole entry) above, with D760E counted along it

Row | SMILES | inhibition [1] | further results
1 | C[C@H](C(=O)N(Cc1ccc(C2CCCCC2)cc1)c1c(F)cc(C(=O)O)cc1F)N(C)S(=O)(=O)c1c(F)c(F)c(F)c(F)c1F | inactive | 
2 | O=C(O)c1ccc(N(Cc2ccc(C3CCCCC3)cc2)C(=O)[C@H]2CCCN2Cc2c(F)c(F)c(F)c(F)c2F)cc1O | inactive | 
3 | CN(CC(=O)N(Cc1ccc(C2CCCCC2)cc1)c1ccc(C(=O)O)c(O)c1)S(=O)(=O)c1c(F)cc(F)cc1F |  | IC50 [2]: > 26 µM
4 | CN(CC(=O)N(Cc1ccc(C2CCOCC2)cc1)c1ccc(C(=O)NO)c(O)c1)S(=O)(=O)c1c(F)c(F)c(F)c(F)c1F | inactive | 
5 | CN([C@@H](CC(=O)O)C(=O)N(Cc1ccc(C2CCCCC2)cc1)c1ccc(C(=O)O)c(O)c1)S(=O)(=O)c1c(F)c(F)c(F)c(F)c1F | inactive | 
6 | CN(CC(=O)N(Cc1ccc(C2CCCCC2)cc1)c1ncc(C(=O)O)o1)S(=O)(=O)c1c(F)c(F)c(F)c(F)c1F | inactive | 
7 | CN(CC(=O)N(Cc1ccc(C2CCCCC2)cc1)c1ccc(C(=O)O)c(O)c1)S(=O)(=O)c1cc(F)cc(F)c1F |  | IC50 [2]: > 26 µM
8 | O=C(NO)c1ccc(N(Cc2ccc(C3CCCCC3)cc2)C(=O)[C@H]2CCCN2S(=O)(=O)c2c(F)c(F)c(F)c(F)c2F)cc1O |  | IC50 [2]: 5.5 µM
9 | CN(CC(=O)N(Cc1ccc(C2CCCCC2)nc1)c1ccc(C(=O)O)c(O)c1)S(=O)(=O)c1c(F)c(F)c(F)c(F)c1F | inactive | 
10 | CN([C@@H](CCO)C(=O)N(Cc1ccc(C2CCCCC2)cc1)c1ccc(C(=O)O)c(O)c1)S(=O)(=O)c1c(F)c(F)c(F)c(F)c1F | inactive | 
11 | CN(CC(=O)N(Cc1ccc(C2CCCCC2)cc1)c1ccc(C(=O)O)c(O)c1)C(=O)c1c(F)c(F)c(F)c(F)c1F | inactive | 
12 | CN(CC(=O)N(Cc1ccc(C2CCCCC2)cc1)c1ccc(C(=O)O)c(O)c1)S(=O)(=O)c1ccc(F)c(F)c1F |  | IC50 [2]: > 26 µM
13 | CN(CC(=O)N(Cc1ccc(C2CCC(F)(F)CC2)cc1)c1ccc(C(=O)O)c(O)c1)S(=O)(=O)c1c(F)c(F)c(F)c(F)c1F | inactive | 
14 | CN(CC(=O)N(Cc1ccc(C2CCCCC2)cc1)c1ccc(C(=O)O)c(Cl)c1)S(=O)(=O)c1c(F)c(F)c(F)c(F)c1F |  | IC50 [2]: 8.6 to 14.4 µM
15 | CC[C@H](C(=O)N(Cc1ccc(C2CCC(F)(F)CC2)cc1)c1ccc(C(=O)O)c(O)c1)N(C)S(=O)(=O)c1c(F)c(F)c(F)c(F)c1F | inactive | 
16 | O=C(O)c1ccc(N(Cc2ccc(C3CCCCC3)cc2)C(=O)[C@H]2CCCN2C(=O)c2c(F)c(F)c(F)c(F)c2F)cc1O | inactive | 
17 | CN([C@H](CO)C(=O)N(Cc1ccc(C2CCCCC2)cc1)c1ccc(C(=O)O)cc1)S(=O)(=O)c1c(F)c(F)c(F)c(F)c1F | Active | 
18 | CN(CC(=O)N(Cc1ccc(C2CCOCC2)cc1)c1ccc(C(=O)O)cc1)S(=O)(=O)c1c(F)c(F)c(F)c(F)c1F | inactive | 
19 | CN(CC(=O)N(Cc1ccc(C2CCOCC2)cc1)c1ccc(C(=O)O)c(O)c1)S(=O)(=O)c1c(F)c(F)c(F)c(F)c1F | inactive | 
20 | C[C@H](O)[C@H](C(=O)N(Cc1ccc(C2CCCCC2)cc1)c1ccc(C(=O)O)c(O)c1)N(C)S(=O)(=O)c1c(F)c(F)c(F)c(F)c1F | Active | 
21 | CN(CC(=O)N(Cc1ccc(C2CCCCC2)cc1)c1ccc(C(=O)O)c(O)c1)S(=O)(=O)c1cc(F)ccc1F |  | IC50 [2]: > 26 µM
22 | CN([C@H](CN)C(=O)N(Cc1ccc(C2CCCCC2)cc1)c1ccc(C(=O)O)c(O)c1)S(=O)(=O)c1c(F)c(F)c(F)c(F)c1F | Active | 
23 | CN(CC(=O)N(Cc1ccc(C2CCCCC2)cc1)c1ccc(C(=O)O)c(O)c1)Cc1c(F)c(F)c(F)c(F)c1F | inactive | 
24 | C[C@H](C(=O)N(Cc1ccc(C2CCCCC2)cc1)c1ccc2cn[nH]c2c1)N(C)S(=O)(=O)c1c(F)c(F)c(F)c(F)c1F | inactive | 
25 | CN([C@@H](CN)C(=O)N(Cc1ccc(C2CCCCC2)cc1)c1ccc(C(=O)O)c(O)c1)S(=O)(=O)c1c(F)c(F)c(F)c(F)c1F | inactive | 
26 | C[C@H](C(=O)N(Cc1ccc(C2CCOCC2)cc1)c1ccc(C(=O)[O-])c(O)c1)N(C)S(=O)(=O)c1c(F)c(F)c(F)c(F)c1F.[Na+] | inactive | 
27 | CN(CC(=O)N(Cc1ccc(C2CCNCC2)cc1)c1ccc(C(=O)O)c(O)c1)S(=O)(=O)c1c(F)c(F)c(F)c(F)c1F | inactive | 
28 | CN([C@H](CC(=O)O)C(=O)N(Cc1ccc(C2CCCCC2)cc1)c1ccc(C(=O)O)c(O)c1)S(=O)(=O)c1c(F)c(F)c(F)c(F)c1F | Active | 

Row | SMILES | inhibition [1] | further results
29 | CN(CC(=O)N(Cc1ccc(C2CCCCC2)cc1)c1nc(C(=O)O)co1)S(=O)(=O)c1c(F)c(F)c(F)c(F)c1F | inactive | 
30 | Cc1cc(C(=O)O)cc(C)c1N(Cc1ccc(C2CCCCC2)cc1)C(=O)CN(C)S(=O)(=O)c1c(F)c(F)c(F)c(F)c1F | inactive | 
31 | C[C@H](C(=O)N(Cc1ccc(C2CCCCC2)cc1)c1ccc(C(=O)[O-])c(O)c1)N(C)S(=O)(=O)c1c(F)c(F)c(F)c(F)c1F.[Na+] |  | solubility [3]: 127 µg/mL
32 | CN(CC(=O)N(Cc1ccc(C2CCCCC2)cc1)c1ccc(C(=O)O)c(O)c1)S(=O)(=O)c1cc(F)cc(F)c1 |  | IC50 [2]: > 26 µM
33 | CN([C@@H](CO)C(=O)N(Cc1ccc(C2CCCCC2)cc1)c1ccc(C(=O)O)c(O)c1)S(=O)(=O)c1c(F)c(F)c(F)c(F)c1F | inactive | 
34 | CN(CC(=O)N(Cc1ccc(N2CCCCC2)cc1)c1ccc(C(=O)O)cc1)S(=O)(=O)c1c(F)c(F)c(F)c(F)c1F | inactive | 
35 | CN(CC(=O)N(Cc1ccc(C2CCCCC2)cc1)c1cccc(CC(=O)O)c1)S(=O)(=O)c1c(F)c(F)c(F)c(F)c1F | inactive | 
36 | O=C(O)c1ccc(N(Cc2ccc(C3CCCCC3)cc2)C(=O)[C@H]2CCCN2S(=O)(=O)c2cc(F)cc(F)c2F)cc1O | inactive | 
37 | Cc1cc(N(Cc2ccc(C3CCCCC3)cc2)C(=O)CN(C)S(=O)(=O)c2c(F)c(F)c(F)c(F)c2F)ccc1C(=O)O | inactive | 
38 | CN(CC(=O)N(Cc1ccc(C2CCCCC2)cc1)c1ccc(C(=O)O)c(O)c1)S(=O)(=O)c1cc(C(F)(F)F)cc(C(F)(F)F)c1 |  | IC50 [2]: > 26 µM
39 | C[C@H](C(=O)N(Cc1ccc(C2CCCCC2)cc1)c1ccc2c(c1)CNC2=O)N(C)S(=O)(=O)c1c(F)c(F)c(F)c(F)c1F | inactive | 
40 | CN(CC(=O)N(Cc1ccc(C2=CCCCCC2)cc1)c1ccc(C(=O)O)cc1)S(=O)(=O)c1c(F)c(F)c(F)c(F)c1F | inactive | 
41 | O=C(O)c1ccc(N(Cc2ccc(C3CCCCC3)cc2)C(=O)[C@H]2CCCN2S(=O)(=O)c2c(F)c(F)c(F)c(F)c2F)cc1O |  | p-STAT3(Y705) reduction (qualitative call) [4]: Active; Activity (MCF7): inactive; inhibition [5]: Active; Activity (MDA-MB-231): Active; Activity (MDA-MB-468): Active
42 | CN(CC(=O)N(Cc1ccc(C2CCCCCC2)cc1)c1ccc(C(=O)O)cc1)S(=O)(=O)c1c(F)c(F)c(F)c(F)c1F | inactive | 
43 | C[C@H](C(=O)N(Cc1ccc(C2CCCCC2)cc1)c1ccc(C(=O)O)c(F)c1)N(C)S(=O)(=O)c1c(F)c(F)c(F)c(F)c1F | inactive | 
44 | CC[C@@H](C(=O)N(Cc1ccc(C2CCCCC2)cc1)c1ccc(C(=O)O)c(O)c1)N(C)S(=O)(=O)c1c(F)c(F)c(F)c(F)c1F | inactive | 
45 | CN(CC(=O)N(Cc1ccc(C2CCCCC2)cc1)c1ccc(C(=O)O)[n+]([O-])c1)S(=O)(=O)c1c(F)c(F)c(F)c(F)c1F | inactive | 
46 | CN(CC(=O)N(Cc1ccc(C2CCCCC2)cc1)c1ccc(C(=O)O)nc1)S(=O)(=O)c1c(F)c(F)c(F)c(F)c1F | inactive | 
47 | O=C(O)c1ccc(N(Cc2ccc(C3CCCCC3)cc2)C(=O)[C@H]2CCCN2S(=O)(=O)c2c(F)c(F)c(F)c(F)c2F)c(F)c1 |  | p-STAT3(Y705) reduction (qualitative call) [4]: Active; inhibition [5]: Active
48 | CN(CC(=O)N(Cc1ccc(C2CCCCC2)cc1)c1ccc(C(=O)O)c(O)c1)S(=O)(=O)c1cccnc1 |  | IC50 [2]: > 26 µM
49 | CN([C@H](CO)C(=O)N(Cc1ccc(C2CCCCC2)cc1)c1ccc(C(=O)NO)cc1)S(=O)(=O)c1c(F)c(F)c(F)c(F)c1F | Active | 
50 | O=C(O)c1ccc(N(Cc2ccc(C3CCCCC3)cc2)C(=O)[C@H]2CCCN2S(=O)(=O)c2c(F)cc(F)c(F)c2F)cc1O | inactive | 
51 | CN([C@H](CO)C(=O)N(Cc1ccc(C2CCCCC2)cc1)c1ccc(C(=O)O)c(O)c1)S(=O)(=O)c1c(F)c(F)c(F)c(F)c1F | Active | 
52 | C[C@@H](O)[C@@H](C(=O)N(Cc1ccc(C2CCCCC2)cc1)c1ccc(C(=O)O)c(O)c1)N(C)S(=O)(=O)c1c(F)c(F)c(F)c(F)c1F | inactive | 
53 | CC[C@H](C(=O)N(Cc1ccc(C2CCCCC2)cc1)c1ccc(C(=O)O)c(O)c1)N(C)S(=O)(=O)c1c(F)c(F)c(F)c(F)c1F | Active | 
54 | CN([C@H](CCO)C(=O)N(Cc1ccc(C2CCCCC2)cc1)c1ccc(C(=O)O)c(O)c1)S(=O)(=O)c1c(F)c(F)c(F)c(F)c1F | Active | 
55 | C[C@@H](C(=O)N(Cc1ccc(C2CCCCC2)cc1)c1ccc(C(=O)NO)c(O)c1)N(C)S(=O)(=O)c1c(F)c(F)c(F)c(F)c1F |  | IC50 [2]: 6.8 µM
